Type in all cases: functional, cell-based
The test system of one experiment is MOLT-4. Nature of the experiment: Inhibitory concentration required to inhibit human T-lymphoblast Molt4 cells proliferation. A digest of the protocol:
(§1)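 Human T-lymphocyte cells seeded at 300000–500000 cells/mL and mixed 1:1 with serial compound dilutions. Incubated 3 days at 37 °C, then cell number counted with a Coulter counter. IC50 taken as the concentration giving 50% inhibition of proliferation, as mean ± SE from dose–response curves of at least three independent experiments.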

For the next experiment, the system named is CCRF-CEM. Nature of the experiment: Inhibitory concentration required to inhibit human T-lymphoblast CEM cells proliferation. A digest of the protocol: as §1
Another experiment has as its system L1210. Nature of the experiment: Inhibitory concentration required to inhibit murine leukemia L1210 cells proliferation. The note with it: Mus musculus. Summed up:
(§2)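 Murine cells were suspended at 300000–500000 cells/mL and added 1:1 to wells holding serial dilutions of compound. Cells were counted by Coulter counter after 2 days at 37 °C. IC50 is the concentration inhibiting cell proliferation by 50%, given as mean ± SE from dose–response curves of at least three independent experiments.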

The test system of a further experiment is FM3A. Nature of the experiment: Inhibitory concentration required to inhibit murine mammary carcinoma FM3A cells proliferation. The note with it: Mus musculus. Summed up:
as §2

The structures appear in SMILES notation.

Turning to `C=C1CC(COc2cc(C(=O)O)n(C)n2)(c2ccccc2)OC1=O` (stereo unspecified), the half-inhibitory concentration (IC50) came out at 189 µM in the experiment with MOLT-4, 174 µM with CCRF-CEM, 107 µM in the experiment with L1210 and 189 µM with FM3A.
With `C=C1CC(COc2cc(C(=O)O)n(C)n2)(c2ccc(Cl)cc2)OC1=O` (stereo unspecified), the IC50 was determined as 46.9 µM with MOLT-4, 57.9 µM in the experiment with CCRF-CEM, 13 µM in the experiment on L1210 and 99.2 µM in the experiment on FM3A.
For `C=C1CC(COc2cc(C(=O)O)n(C)n2)(c2ccc(-c3ccccc3)cc2)OC1=O` (stereo unspecified), the half-maximal inhibitory concentration (IC50) amounted to 9.4 µM in the experiment with MOLT-4, 18.5 µM with CCRF-CEM, 14.8 µM in the experiment with L1210 and 42 µM in the experiment on FM3A.
In the same order, the values of `C=C1CC(C)(COc2cc(C(=O)O)n(C)n2)OC1=O` (stereo unspecified) are 746 µM, 402 µM, 522 µM and 755 µM.

One may read the IC50 as the concentration that inhibits the measured activity by half. A low value points to inhibition by little substance.
